The source of these data is ChEMBL document CHEMBL1141901, “1-Aryl-4,6-diamino-1,2-dihydrotriazine as antimalarial agent: a new synthetic route” (Bioorg Med Chem Lett, 2005).

SMILES strings stand for the structures.

What is called IC50 is the concentration that gives 50% inhibition. The term IC90 denotes the point of the concentration-response curve where the effect stands at 90%. High values mean weaker potency, low ones greater potency.

The nature of test [1]: Inhibitory concentration against Plasmodium falciparum.
Test [2] in a line: Inhibitory concentration against cycloguanil sensitive Plasmodium falciparum FJB-D9. The class given is functional. In outline:
(§1)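 P. falciparum field isolates (collected from patients, 1990) grown in RPMI 1640 lacking p-aminobenzoic acid and folic acid, with 25 mM HEPES, bicarbonate and 10% human AB+ serum. Compounds tested over 0.0005–100 range, 30 h at 37 °C in candle jar. Schizonts (≥8 nuclei) per 200 asexual parasites counted microscopically in duplicate wells. Inhibition as (1 − Nt/Nc)×100. IC50/IC90 taken from these values.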

The test system of test [3] is Plasmodium falciparum. Kind of test: Inhibitory concentration against Plasmodium falciparum.
The subject of test [4] is Plasmodium falciparum. Kind of test: Inhibitory concentration sensitive Plasmodium falciparum FJB-D9. It counts as functional. In outline:
as §1

For `CCc1nc(N)nc(N)c1-c1ccc(Cl)cc1` [PYRIMETHAMINE], the results for the IC50 in test [1] and in test [2] were 0.005 µM and 0.0016 µM, respectively. Also, the results for the IC90 in test [3] and in test [4] were 0.028 µM and 0.006 µM, respectively.
As for `NC1=NCN(c2ccc(F)c(Cl)c2)C(N)=N1`, the IC50 in test [1] stood at 14.7 µM; in test [2] it was 17.3 µM. For the same compound, the IC90 in test [3] came to 49.5 µM; in test [4] it was 47.6 µM.
With `NC1=NC(c2ccccc2)N(c2ccccn2)C(N)=N1` (stereo unspecified), the IC50 in test [1] was 52.9 µM; in test [2], 81 µM.
Regarding `Cc1ccc(N2CN=C(N)N=C2N)cc1`, the IC50 in test [1] was found to be 501 µM; in test [2] it was 584 µM.
The matching figures for `NC1=NCN(c2ccccn2)C(N)=N1`: 629 µM and 618 µM.
In the same order, the values of `NC1=NC(c2ccccc2)N(c2ccc(F)c(Cl)c2)C(N)=N1` (stereo unspecified) are 81.9 µM and 87.6 µM.
